Screening results as filed in PubChem BioAssay.
Rows were chosen to be rich in hits. Some 2% of all compounds tested hit in one or more screens of this group.
Insulin prom up = MIN6 insulin promoter up-regulation | z-score at 5 µM | MIN6 insulin promoter-GFP reporter, high-content imaging; hits give high values | 0.3% of 190,000 active | AID 1625;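 active = z-score above 3 at 5 µM with at least 500 cells counted in the well; inconclusive = wells under 500 cells, flagged as cytotoxic or low count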
INS promoter inh = TRM-6 insulin promoter activity inhibition; TRM-6 cells (human fetal islet line), insulin promoter-eGFP reporter, imaging; reporter expression induced with tamoxifen; inhibition, % at 2 µM; 0.9% of 130,000 active; AID 1273;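 active = inhibition above the mean plus 3 SD, with well images judged a real hit on visual review, cut at about 60% in these data, passing the limit was not always enough; inconclusive = inhibition over the cutoff but images rejected on review; inactive = inhibition not above the cutoff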
Autophagy mod = alters autophagy in cells | MEF GFP-LC3 puncta imaging; test concentration mostly 10 µM | calls only at 10 µM (by protocol) | 0.98% of 190,000 active;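 active = percentage of spot-positive cells more than 3 SD above its plate mean, without a fluorescence outlier flag or 80% toxicity; inconclusive = no clear call, values can overlap the other calls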;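 note: spot-positive cell cutoff set from DMSO-treated cells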
Dynein cargo inh = dynein cargo transport inhibition; z-score, hits read low; AID 1381; 0.47% of 220,000 active; 3617.4 mouse cells, GR-EGFP nuclear translocation imaging; test concentration mostly 20 µM; stimulated with dexamethasone, 1 µM; hits give low values;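 active = plate z-score of nuclear minus cytoplasmic receptor signal below a set negative limit, without overly bright fluorescence or cell loss, cut at about -3.5 in these data, passing the limit was not always enough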;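 note: z-score of nuclear minus cytoplasmic ring GR-EGFP intensity difference per well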
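medium = tetracycline-free induction medium containing charcoal-stripped FBS | probe or stimulus = dexamethasone, 1.0 µM final | timing = 48 h induction, then 1 h compound, then 30 min agonist, 37 °C | detection = automated 10x imaging of fixed Hoechst-stained cells | read-out basis = nuclear versus cytoplasmic GR-EGFP signal, averaged per well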
* marks the source's active call; other numbers are inactive results; i = inactive; ? = inconclusive; . = no result given; + = active, no number.

SMILES | Insulin prom up | INS promoter inh | Autophagy mod | Dynein cargo inh
Cc1ccc(NC(=O)Cc2ccc(-n3cccc3)cc2)c(C)c1 | 0.04 | 8.0 | i | -0.63
COc1ccc(C2=NC(=O)/C(=C\c3cc(OC)c(OC)c(OC)c3)O2)cc1 | 3.04* | -20.0 | i | -1.39
CCn1cc(S(=O)(=O)Nc2cc(F)ccc2C)cn1 | . | . | i | 0.492
CCN(CC)CCOc1ccc(Br)cc1 | -0.32 | 24.3 | i | 0.576
OCCC1CN(Cc2nc3ccccc3s2)CCN1CCc1ccccc1 (stereo not drawn) | -2.55 | . | i | 0.933
O=C1CN(C(=O)c2cc3ccccc3oc2=O)C(c2ccc(F)cc2)c2cc(F)ccc2N1 (stereo not drawn) | 0.85 | -4.8 | i | 1.81
O=C(Cc1ccccc1)Nc1ccccc1N1CCN(c2ccccc2)CC1 | 1.7 | . | i | -1.23
CCOC(=O)c1ccc2c(c1)NCc1cccc(OC)c1O2 | 0.22 | . | . | 0.0446
CCCCNC(=O)C1CC(=O)N(C2CCCCC2)C1 (stereo not drawn) | 3.02* | -3.1 | i | 2.19
Cc1cc(C)cc(-n2c(=O)c3sccc3n(CC(=O)NCc3ccco3)c2=O)c1 | 4.64* | . | i | -0.264
O=C1c2ccccc2-c2nc3ncnn3c(-c3ccccc3)c21 | . | -2.6 | i | -0.757
COCCNC(=O)CS(=O)Cc1nc(-c2ccc(OC)cc2)oc1C (stereo not drawn) | 0.52 | . | + | 0.085
COC(=O)c1cnn2c(C(F)(F)F)cc(-c3ccc(F)cc3)nc12 | 4.23* | . | i | -0.448
Cc1c2c(n3c(nc4ccccc43)c1C#N)N(CCN(C)C)CC2 | -0.12 | -81.8 | i | 0.192
CCOP(=O)(C1=C(O)C(=O)C(C(C)(C)C)=CC1=O)c1ccccc1 (stereo not drawn) | -0.44 | 66.7* | i | -1.12
Clc1ccccc1Cc1noc(CN2CCCCC2CCc2ccccn2)n1 (stereo not drawn) | -0.71 | . | i | -0.754
O=C(Nc1ccc2nc(-c3ccc4nc[nH]c4c3)[nH]c2c1)c1cccs1 | -0.26 | 50.0 | i | -0.292
CCc1ccc(/C=C2/C(=O)N(CC)C(=S)N2C)s1 | 0.62 | 69.2* | i | 1.82
CCN(CC)S(=O)(=O)c1cc([N+](=O)[O-])ccc1N=Nc1c(O)[nH]c2ccccc12 | . | 14.3 | + | -0.164
NC(=O)c1cccnc1Nc1cccc([N+](=O)[O-])c1 | -0.11 | . | i | -0.857
O=C(Nc1ccc2nc(-c3ccccc3)[nH]c2c1)c1cccs1 | . | 76.7* | i | -0.432
O=C(NCc1cccs1)c1ccc(N2CCCCC2)nc1 | 3.41* | 13.2 | i | 1.59
c1cnc2ccc(C(c3nnnn3C3CCCCC3)N3CCCCC3)cc2c1 (stereo not drawn) | -0.06 | -125.0 | i | -0.688
O=C(CSc1ncn[nH]1)NCc1ccccc1 | 5.42* | -8.1 | i | 2.21
CCN1C(=O)C(O)(C2COC(C)(C)CC2=O)c2ccccc21 (stereo not drawn) | -0.57 | 34.3 | i | 0.188
SMILES | Insulin prom up | INS promoter inh | Autophagy mod | Dynein cargo inh
CCOC(=O)N1CCC(N(CCCOC)C(=O)Nc2cccc(OC)c2)CC1 | -0.8 | -61.5 | i | 2.67
COc1ccccc1NC(=O)COC(=O)C1CC2C=CC1C2 (stereo not drawn) | 3.01* | -66.7 | i | -0.715
CCOC(=O)c1cnn2c(C(F)(F)F)cc(-c3ccccc3)nc12 | . | 3.1 | i | 0.654
Cc1c(Cl)c(C(F)(F)F)nn1CC(=O)N1CCSCC1 | 0.58 | 100.0* | i | 0.29
NC(=O)c1cccnc1Nc1cccc(F)c1 | -0.64 | 86.7* | i | -0.238
CCCCn1c(N)c(N(CC)C(=O)C(c2ccccc2)c2ccccc2)c(=O)[nH]c1=O | 0.14 | 54.5 | i | -1.42
CCc1cccc2c(SC(C)C(=O)NCC3CCCO3)nc(-c3ccccc3)nc12 (stereo not drawn) | -0.21 | 3.6 | i | -0.441
O=C(N/N=C/c1ccc([N+](=O)[O-])o1)c1cc(-c2ccncc2)nc2ccccc12 | 0.19 | . | i | -5.01*
c1ccc(-c2cc(-c3ccccc3)n3ncnc3n2)cc1 | 0.09 | 69.2* | i | -0.806
CCN1C(=O)C(O)(C2COC(C)(C)CC2=O)c2cc(Br)ccc21 (stereo not drawn) | . | 38.0 | + | -0.0145
CCOc1ccc(N2C(=O)CC(N(Cc3ccco3)C(=O)CCC(=O)O)C2=O)cc1 (stereo not drawn) | 0.51 | . | i | 1.73
Clc1ccccc1/C=N/NC1=Nc2cccc3cccc1c23 | 0.79 | -37.5 | + | -1.52
C=CCNCCCCOc1ccc(OCc2ccccc2)cc1 | -0.45 | . | + | -1.57
Cc1c2c(n3c(nc4ccccc43)c1C#N)N(c1ccccc1)CC2 | 0.24 | -25.0 | + | 0.387
Cc1ccnc(N2CCN(c3c4c(c(C#N)c5nc6ccccc6n35)CCC4)CC2)c1 | . | 85.7* | i | 0.758
O=[N+]([O-])c1ccccc1NCCOc1ccccc1 | 0.17 | 0.0 | i | -0.279
CC(/C=N/NC(=O)c1cc(-c2ccncc2)nc2ccccc12)=C\c1ccco1 | . | -8.6 | + | -0.155
CC(C)Oc1ccc(/C=N/NC(=O)C(CSCc2ccccc2)NC(=O)c2ccc([N+](=O)[O-])cc2)cc1 (stereo not drawn) | . | 43.8 | + | 0.363
O=C1N/C(=N/Nc2ccccc2)S/C1=C\c1ccccc1 | 3.19* | . | i | 0.477
Cc1cc(C)n(-c2nc3c(c(=O)n(C)c(=O)n3C)n2CC(O)COc2ccccc2C)n1 (stereo not drawn) | . | 76.9* | i | -0.187
Cc1cc(Sc2nc(N(C)C)nc(N(C)C)n2)nc(Cl)n1 | -0.33 | . | i | -0.494
O=C(COC(=O)C1CC2C=CC1C2)NCc1ccc(F)cc1 (stereo not drawn) | . | . | i | -1.11
Cc1c(Cl)cccc1-n1c(SCC(=O)NCc2cccs2)nnc1-c1ccncc1 | -1.76 | 91.2* | i | 1.55
COc1cc2c(cc1OC)CN(CC(=O)Nc1cccc(C)c1)CC2 | -0.36 | 9.3 | i | 1.28
COc1ccccc1-c1cc(C(F)(F)F)nc(S(=O)(=O)CCCC(=O)NC(C)C)n1 | -0.19 | . | i | -1.63
SMILES | Insulin prom up | INS promoter inh | Autophagy mod | Dynein cargo inh
O=C(N/N=C/C(Br)=C/c1ccccc1)c1n[nH]c2c1CCC2 | ? | . | + | -0.625
O=C1NC(=O)/C(=C\c2ccsc2)N1 | 0.36 | 72.2* | i | -1.37
COc1ccc(/C=N/N2CCOCC2)cc1Cn1cc([N+](=O)[O-])cn1 | -0.23 | . | . | -1.25
C(=N\Nc1nc2ccccc2[nH]1)/c1ccc2c(c1)OCO2 | -0.98 | 37.5 | i | 1.4
CN1C(=O)CC(N2CCN(Cc3ccc(Cl)cc3)CC2)C1=O (stereo not drawn) | 3.88* | -40.9 | i | 0.00646
CCCCN(C)CCNC(=O)c1nn(-c2ccc(OC)cc2)c(=O)c2c1c1ccccc1n2C | . | . | + | -0.109
O=C(/C=C/c1ccc([N+](=O)[O-])cc1)N1CCN(S(=O)(=O)c2cccs2)CC1 | -0.19 | . | . | -0.906
CCCCn1c(CN2CCN(c3cccc(Cl)c3)CC2)nc2c1c(=O)[nH]c(=O)n2C | -0.35 | -43.8 | + | -0.468
NNC(=O)c1ccc(COCC(F)(F)F)cc1 | -0.03 | . | . | 0.393
O=c1c2ccc([N+](=O)[O-])c3cccc(c32)c2nc3ccccc3n12 | 0.31 | . | + | -0.0168
N#C/C(C(=O)Oc1ccccc1)=C1/Nc2ccccc2-c2ccccc21 | -0.83 | 54.0 | + | 0.671
